We go through two molecules from ChEMBL document CHEMBL1157382, “Scopularides A and B, cyclodepsipeptides from a marine sponge-derived fungus, Scopulariopsis brevicaulis” (2008).

The source made the active and inactive calls. No cut-off for these calls is given here.

Assay [1] concerns COLO357. In words: Antitumor activity against human Colo357 cells assessed as reduction of viability at 10 ug/ml. It counts as functional. The procedure, abridged: (§1)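 Viability was measured in the pancreatic tumor lines Colo357 and Panc89 and the colon tumor line HT29, with compound present at a final concentration of 10 µg/mL. The read-out is percent reduction in cell viability.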

A short description of assay [2]: Antitumor activity against human Panc89 cells assessed as reduction of viability at 10 ug/ml. It counts as functional. The procedure, abridged: as §1
The test system of assay [3] is Nakaseomyces glabratus. Kind of assay: Antimicrobial activity against Candida glabrata. The format is functional, organism-based.
Assay [4] concerns Escherichia coli. In words: Antimicrobial activity against Escherichia coli. It counts as functional, organism-based.
Assay [5] has as its system HT-29. In words: Antitumor activity against human HT29 cells assessed as reduction of viability at 10 ug/ml. The format is functional. The procedure, abridged: as §1
Assay [6] relates to Pseudomonas fluorescens. In words: Antimicrobial activity against Pseudomonas fluorescens. The format is functional, organism-based.

As for `CCCCC(C)[C@@H]1CC(=O)NCC(=O)N[C@@H](C(C)C)C(=O)N[C@H](CC(C)C)C(=O)N[C@@H](C)C(=O)N[C@@H](Cc2ccccc2)C(=O)O1` (some centres not stated) [SCOPULARIDE B], the Activity in assay [1] is recorded as 26%; in assay [2] it was 49%; in assay [5], 24%. The outcome in assay [3], in assay [4] and in assay [6] was inactive.

In the case of `CCCCCCC(C)[C@@H]1CC(=O)NCC(=O)N[C@@H](C(C)C)C(=O)N[C@H](CC(C)C)C(=O)N[C@@H](C)C(=O)N[C@@H](Cc2ccccc2)C(=O)O1` (some centres not stated) [SCOPULARIDE A], the values for the Activity in assay [1], in assay [2] and in assay [5] were 36%, 42% and 37%, respectively. Further, the outcome in assay [3], in assay [4] and in assay [6] was inactive.
